Bioassay records from PubChem BioAssay.
Hits are enriched below; roughly 9.4% of the tested compounds scored in any of these assays.
L major viab – Leishmania major promastigote growth inhibition. Leishmania major promastigotes, resazurin fluorescence viability. inhibition, % at 10 µM. 200,000 tested, 9% active. AID 1063; in the data active = inhibition above about 50%;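 also: promastigotes grown with compound for 44 hours at 28 °C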
Beta apoptosis – beta cell apoptosis inhibition. 300,000 tested, 0.8% active. protection from apoptosis, % (no concentration beside the values). INS-1E cytokine-induced death, ATP luminescence, 48 h; percent of positive-control rescue, neutral wells zero;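 active = Every replicate reaches about 75%, or at least half do and their mean reaches it too, limit read from the data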;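 also: higher means more ATP so stronger rescue from cytokine killing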
Mdm2 MdmX PPI – inhibitors of human Mdm2/MdmX interaction. 330,000 tested, 3% active. SaOS-2 split-luciferase Mdm2/MdmX complementation, luminescence. inhibition, % at 8 µM. O15151+Q00987;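 active = inhibition of at least 50% at 8 µM in the primary screen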
Target sequence (O15151 whole entry, looked up): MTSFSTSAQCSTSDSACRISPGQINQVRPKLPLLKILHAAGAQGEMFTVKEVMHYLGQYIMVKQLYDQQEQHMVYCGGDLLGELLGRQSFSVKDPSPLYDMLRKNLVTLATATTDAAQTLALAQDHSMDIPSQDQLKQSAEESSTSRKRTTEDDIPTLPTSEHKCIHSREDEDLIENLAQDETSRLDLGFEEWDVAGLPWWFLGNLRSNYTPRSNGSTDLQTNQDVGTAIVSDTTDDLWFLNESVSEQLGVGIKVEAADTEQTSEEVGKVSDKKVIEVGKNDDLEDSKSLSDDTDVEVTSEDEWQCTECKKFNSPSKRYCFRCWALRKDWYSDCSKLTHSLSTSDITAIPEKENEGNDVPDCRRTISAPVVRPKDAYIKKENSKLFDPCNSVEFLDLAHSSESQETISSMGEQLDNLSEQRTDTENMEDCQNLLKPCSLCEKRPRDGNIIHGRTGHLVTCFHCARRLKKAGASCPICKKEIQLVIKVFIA
Target sequence (Q00987 whole entry, looked up): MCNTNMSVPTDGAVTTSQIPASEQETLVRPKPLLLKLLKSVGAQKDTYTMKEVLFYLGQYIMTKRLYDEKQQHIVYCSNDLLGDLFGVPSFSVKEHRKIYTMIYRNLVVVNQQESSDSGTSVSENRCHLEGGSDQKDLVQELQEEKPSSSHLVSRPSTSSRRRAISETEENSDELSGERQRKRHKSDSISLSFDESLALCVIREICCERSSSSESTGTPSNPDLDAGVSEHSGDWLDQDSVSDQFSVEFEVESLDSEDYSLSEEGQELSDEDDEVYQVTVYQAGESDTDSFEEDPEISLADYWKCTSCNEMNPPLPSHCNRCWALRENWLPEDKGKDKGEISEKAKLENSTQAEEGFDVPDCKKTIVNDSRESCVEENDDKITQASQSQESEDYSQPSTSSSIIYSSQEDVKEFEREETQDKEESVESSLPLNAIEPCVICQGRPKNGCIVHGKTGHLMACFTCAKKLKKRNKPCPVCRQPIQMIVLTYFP
SKKanGAS inh – blocks kanamycin growth of S. pyogenes SKKanGAS strain. BacTiter-Glo, 6 h. inhibition, % at 7.5 µM. 300,000 tested, 1.3% active. AID 1662;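 active = mean replicate score, as percent of positive control median, at least 50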;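 also: strain carries kanamycin resistance gene driven by streptokinase promoter and grows in 40 µg/ml kanamycin; loss of luminescence reflects streptokinase promoter inhibition or plain growth inhibition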
T cruzi inh – blocks replication of Trypanosoma cruzi; AID 1885; 300,000 tested, 1.4% active; T. cruzi beta-gal in NIH3T3, luminescence, 90 h; inhibition, % (concentration not given with the values);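 active = mean inhibition across valid replicates above about 55%, limit read from the data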;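 also: signal also drops with host cell toxicity which is not excluded here; higher percent means less beta-gal luminescence so fewer parasites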
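System: NIH/3T3 fibroblasts plus reporter T. cruzi. Medium: DMEM plus 2% FBS. Probe or stimulus: 5000 reporter trypomastigotes per well. Compound: single 50 nL compound addition per well in DMSO. Incubation: co-culture of at least 90 h after 3 h attachment. Detection: GalScreen β-gal luminescence, detergent lysis, 60 min. Evaluation: parasite load inhibition, %.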
CSC inhib – blocks cancer stem cells; cancer stem cell-like cells viability, luminescence; inhibition, % at 7.5 µM; 300,000 tested, 1.1% active; AID 2717; in the data active = inhibition above about 75%; tested in HMLE shEcad cells
Numbers stand for hits.

Results for CCOC(=O)/C(C)=C1\NC(C)(C)Cc2ccccc21 ?
L major viab: inactive; SKKanGAS inh: inactive; T cruzi inh: 62

What do the screens show for `CC(C)OCCOc1ccc2oc(-c3ccco3)cc(=O)c2c1`?
Beta apoptosis: inactive; Mdm2 MdmX PPI: inactive; SKKanGAS inh: inactive; T cruzi inh: inactive; CSC inhib: inactive

What do the screens show for `O=C1CSC(c2ccccc2F)N1CCN1CCCCC1` (stereo not given)?
L major viab: 77.7; Beta apoptosis: inactive; Mdm2 MdmX PPI: inactive; SKKanGAS inh: inactive; T cruzi inh: inactive; CSC inhib: inactive

Results for CC1CN(Cc2ccccn2)CCC1=O (stereo not given) ?
L major viab: 53; Beta apoptosis: inactive; Mdm2 MdmX PPI: inactive; SKKanGAS inh: inactive; T cruzi inh: inactive; CSC inhib: inactive

How did Cc1ccc(-c2cc([C@H]3[C@H]4C=CC[C@@H](C)[C@@H]4C(=O)N3Cc3ccccc3)ccc2F)cc1 do in these assays?
Beta apoptosis: inactive; Mdm2 MdmX PPI: inactive; SKKanGAS inh: inactive; T cruzi inh: inactive; CSC inhib: inactive

Results for O=C(/C=C/c1ccc(Cl)cc1Cl)c1ccc[nH]1 ?
L major viab: inactive; Beta apoptosis: inactive; Mdm2 MdmX PPI: inactive; SKKanGAS inh: inactive; T cruzi inh: inactive; CSC inhib: inactive

How did N#Cc1cccc(NC(=O)CSc2cccc[n+]2[O-])c1 do in these assays?
Beta apoptosis: inactive; Mdm2 MdmX PPI: inactive; CSC inhib: inactive

What do the screens show for `CN(C)c1ccc(-c2n(C)c3ccccc3[n+]2C)cc1`?
L major viab: 99.9; Mdm2 MdmX PPI: inactive; SKKanGAS inh: inactive; T cruzi inh: 73.0

How did COCCCNC(=S)N/N=C/c1cccc(OC)c1O do in these assays?
Beta apoptosis: 88; Mdm2 MdmX PPI: inactive; SKKanGAS inh: inactive; CSC inhib: inactive

What do the screens show for `c1ccc(CCn2nnnc2C(c2cccs2)N2CCN(Cc3ccc4c(c3)OCO4)CC2)cc1` (stereo not given)?
L major viab: 79.9; Beta apoptosis: inactive; Mdm2 MdmX PPI: inactive; SKKanGAS inh: inactive; T cruzi inh: inactive; CSC inhib: inactive

What do the screens show for `CC(OC(=O)CNC(=O)c1ccc(F)cc1)C(=O)Nc1ccc(S(=O)(=O)N2CCOCC2)cc1` (stereo not given)?
Mdm2 MdmX PPI: inactive

How did Cc1nn(-c2ccccc2)c(Cl)c1C1C(C#N)=C(N)OC2=C1C(=O)CC(C)(C)C2 (stereo not given) do in these assays?
L major viab: inactive; Beta apoptosis: inactive; Mdm2 MdmX PPI: inactive; SKKanGAS inh: 84.9; T cruzi inh: inactive; CSC inhib: inactive

Results for COc1cc(Br)cc(C2C3=C(CCCC3=O)N(c3ccc(F)cc3)C3=C2C(=O)CCC3)c1O ?
L major viab: 58; Beta apoptosis: inactive; Mdm2 MdmX PPI: inactive; SKKanGAS inh: inactive; T cruzi inh: inactive; CSC inhib: inactive

Results for CC1CCCC(C)N1C(=O)COC(=O)C(Cc1ccccc1)NC(=O)c1cccs1 (stereo not given) ?
L major viab: inactive; Beta apoptosis: inactive; Mdm2 MdmX PPI: inactive; SKKanGAS inh: inactive; T cruzi inh: inactive; CSC inhib: inactive

What do the screens show for `CN1CCN(C(=O)c2ccc(NS(=O)(=O)c3cccc([N+](=O)[O-])c3)cc2)CC1`?
Mdm2 MdmX PPI: inactive

Results for CC(C)(C)NC(=O)CN(CCN1CCOCC1)C(=O)CNS(=O)(=O)c1ccc(Cl)cc1 ?
Beta apoptosis: inactive; Mdm2 MdmX PPI: inactive; SKKanGAS inh: inactive; T cruzi inh: inactive; CSC inhib: inactive

Results for NC(=O)CSc1nc2c(sc3ccccc32)c(=O)n1CCCC(=O)NCC1CCCO1 (stereo not given) ?
Beta apoptosis: inactive; Mdm2 MdmX PPI: inactive; SKKanGAS inh: inactive; T cruzi inh: inactive; CSC inhib: inactive

How did CCOC(=O)c1cc2c(=O)n3ccccc3nc2n(Cc2ccco2)c1=NC(=O)c1ccc(OC)cc1OC do in these assays?
L major viab: inactive; Mdm2 MdmX PPI: inactive; SKKanGAS inh: inactive; T cruzi inh: inactive

What do the screens show for `Cc1cc(N/N=C/c2ccc(O)cc2O)c2ccccc2n1`?
Beta apoptosis: inactive; Mdm2 MdmX PPI: inactive; SKKanGAS inh: inactive; T cruzi inh: inactive; CSC inhib: inactive
